This excerpt belongs to a sample that is enriched for hits.
Insulin prom act: activators of insulin promoter-driven GFP, primary screen, imaging, TRM-6 cells, eGFP reporter, cell count; activation, % at 2 µM; 0.81% of 130,000 active; plate-scaled: unstimulated 0, stimulated control 100; AID 1296, 2008;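 active means activation at 2 µM above a set limit, confirmed on inspection of the cell images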;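 further: share of cells whose green reporter signal exceeds an intensity cutoff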
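Test system: human fetal islet-derived TRM-6 cells with tamoxifen-inducible insulin promoter–eGFP reporter. Compound dosing: 2 µM final, single concentration. Incubation: tamoxifen pre-incubation 15 h overnight, then compound exposure 48 h at 37 °C. Signal: fixed-cell fluorescence microscopy, eGFP plus Hoechst.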
An asterisk follows results filed as active.

SMILES	Insulin prom act
COc1cc(C2C(C(=O)c3ccc(C)o3)=C(O)C(=O)N2c2cc(C)on2)cc(Br)c1O (stereo not given)	5
COC(=O)c1cn(-c2ccccc2)c(C)c1C(=O)OC	592*
CCC(CO)n1c(=S)[nH]c2cc(OC)c(OC)cc2c1=O (stereo not given)	-7
COc1ccc(/C=C/c2ccncc2)cc1	-8
CCn1cc(C(=O)OCC(=O)NCc2ccccc2Cl)c(=O)c2ccc(C)nc21	8
CCc1nnc(NC(=O)CCC(=O)N2CCN(C3c4ccccc4-c4ccccc43)CC2)s1	7
O=C1C2C3C=CC(C4CC34)C2C(=O)N1/N=C/c1cccs1 (stereo not given)	10
CN(C)CCNc1ncnc2ccccc12	3
Cc1c(C#N)c2ccccc2n1CC(=O)NCC1CCCO1 (stereo not given)	7
COCCC(=O)N1CCCC(C(=O)c2ccc(Oc3ccccc3)cc2)C1 (stereo not given)	542*
COc1ccc(CN2C(=O)/C(=C/c3ccncc3)SC2=S)cc1	9
CSc1ccc(/C=N/NC(=O)CNc2ccc3ccccc3c2)cc1	369*
COc1ccc(F)cc1S(=O)(=O)NC1CCCC1	83*
O=C1c2cccc3c(N4CCCCC4)ccc(c23)C(=O)N1c1ccc(Cl)cn1	-5
O=C(Nc1ccccc1-c1nnn(CC(=O)N2CCOCC2)n1)c1ccccc1F	0
CN(C(=O)CSc1nc(-c2ccccc2)cn1N)C(c1ccccc1)c1ccccc1	82*
CC(C)NC(=O)COC(=O)c1cc(Br)ccc1Cl	-3
Cc1nc2scc(-c3ccc(C(C)(C)C)cc3)c2c(=O)n1N	0
CN(C)c1ccc(/C=N/N=C/c2ccccc2O)cc1	3
CCOc1ccc(NC(=O)CSc2nnc(C34CC5CC(CC(C5)C3)C4)n2C)cc1	-8
CCCCNC(=O)CNC(=S)N(Cc1cc(OC)c(OC)c(OC)c1)C1CCCC1	4
Cc1ccc(-c2n[nH]c(=S)n2-c2ccccc2)cc1	485*
CN(Cc1cccs1)CC(O)COCc1ccco1 (stereo not given)	-5
CCC(=O)N(CC(=O)Nc1sc(C)c(C)c1C(N)=O)C1CCCCC1	-3
CC(C)c1cc(NCC2CCCO2)n2c(nc3ccccc32)c1C#N (stereo not given)	79*
SMILES	Insulin prom act
CC(CC(=O)O)CC(=O)Nc1ccccc1C(=O)O (stereo not given)	176
CN1C(=O)c2ccc(NC(=O)CCS(=O)(=O)c3ccccc3)cc2C1=O	8
COc1cc(N2CCCC2)ccc1[N+](=O)[O-]	8
Cc1c(C(=O)NCc2ccccc2)c(-c2ccccc2)nn1-c1ccccc1	107
CC(=O)N[C@@H](C)C(=O)OC(C)C(=O)Nc1cccc([N+](=O)[O-])c1 (stereo not given in full)	392*
CCOC(=O)c1c(NC(=O)CN2CCOCC2)sc(C(=O)NC)c1C	-7
CS(=O)(=O)NCc1nnc(SCC(=O)NC2CCCCC2)n1-c1ccc(F)cc1	5
Cc1c(=O)n(OCc2ccccc2)c2ccccc2[n+]1[O-]	356
Cc1ccc(NC(=S)N(CCCN(C)C)Cc2cc3cc4c(cc3[nH]c2=O)OCO4)c(C)c1	0
CCn1c(=O)c2ccccc2n2c(SCC(=O)NCc3cccs3)nnc12	136*
N#C/C(=C/c1cn(CC(=O)O)c2ccccc12)c1ccc(F)cc1	-3
Cc1onc(-c2ccccc2Cl)c1C(=O)Nc1ccccc1N1CCOCC1	81*
O=C(c1ccco1)N1CCN(C(c2ccc(Cl)cc2)c2nnnn2Cc2ccccc2)CC1 (stereo not given)	7
Nn1c(SCC(=O)N2CCOCC2)nnc1-c1ccccc1Cl	111*
CC(C(=O)N1CCOCC1)N1C(=O)c2ccccc2C1=O (stereo not given)	282
O=c1c(/C=C(\O)c2ccc(F)cc2)nc2ccccc2n1-c1ccccc1	128*
O=C(Nc1ccccc1)c1ccc2c(c1)OCCO2	9
COc1ccc(C(NC(=O)C(C)(C)C)NC(=O)C(C)(C)C)cc1	95*
O=C1CCCCC1C(Nc1ccc(Cl)cc1)c1ccccc1 (stereo not given)	214*
COc1cc(OC)cc(C(=O)NCCNC(=O)c2ccco2)c1	371
CC(C)CNC(=O)CN(C)S(=O)(=O)c1ccc(F)cc1	-8
Cc1cccc(N/C(=N\S(=O)(=O)c2ccccc2)C(F)(F)F)c1	7
CCOC(=O)c1ccccc1NC(=O)Cn1cnc2c(cnn2-c2ccc(OC)cc2)c1=O	-75
CCOc1ccc(CN2C(=O)c3ccccc3C2C(=O)NCc2cccnc2)cc1 (stereo not given)	164
Cc1nc2ccc(NC(=O)CCS(=O)(=O)c3ccc(Cl)cc3)cc2s1	8
SMILES	Insulin prom act
Cc1cc(NC(=O)COC(=O)COc2ccc(C(=O)c3ccccc3)cc2)no1	-8
Cc1cc(C)c(C)c(OCC(=O)N2CCOCC2)c1	-3
CC(=O)c1cnc(Nc2cccc(C)c2)s1	-71
CC1CC(C)CN(C(=O)c2cc3cc(Br)cc(Br)c3o2)C1 (stereo not given)	8
C/C(=N/OC(=O)c1ccc(F)cc1)c1ccc(C)cc1	0
Cc1nc2sc3c(c2c(=O)n1N)CCC3	0
Cc1[nH]nc2c1C(c1cn[nH]c1-c1ccc(F)cc1)C(C#N)=C(N)O2 (stereo not given)	0
O=C(COC(=O)CNS(=O)(=O)c1cccc(Br)c1)NC(=O)Nc1ccc2c(c1)OCCO2	400*
N=c1c2c(-c3ccccc3)c(-c3ccccc3)n(Cc3ccco3)c2ncn1CCO	327
O=C(CCl)Nc1cccn2ncnc12	-3
O=c1oc2ccc(Br)cc2cc1S(=O)(=O)c1ccc(F)cc1	8
CC(C)(C)C1CCc2[nH]nc(C(=O)O)c2C1 (stereo not given)	1
Cc1ccc(C(=O)COC(=O)CNC(=O)c2cccs2)cc1C	-4
CCC(=O)N/C(=N/c1nc(C)cc(C)n1)Nc1cccc(OC)c1	-7
O=C(c1ccccc1)N1CCc2ccccc21	0
COc1ccc(-c2nnn(CC(=O)N(CC(=O)NCCC(C)C)c3ccccc3)n2)cc1OC	0
COc1ccc(OCC(=O)Nc2ccc(N3CCN(C(=O)c4ccccc4C)CC3)cc2)cc1	0
COc1cc(/C=C/C(=O)O)cc(S(=O)(=O)Nc2cccc(SC)c2)c1OC	-2
CCOC(=O)CNC(=O)C(Cc1ccccc1)NS(=O)(=O)c1cccs1 (stereo not given)	106
CCc1ccc(NC(=S)NCC2CCCN2CC)cc1 (stereo not given)	6
COc1ccc(NC(=O)c2nc3nccc(C)n3n2)cn1	-4
COc1ccc(Cn2nnnc2CN2CCC(O)(c3ccc(F)cc3)CC2)cc1	7
NC(=O)C1CCN(CC(=O)NC2CCCc3ccccc32)CC1 (stereo not given)	-4
Cc1ccc(C2C(C#N)=C(N)SC(N)=C2C#N)cc1	121*
CCOC(=O)N1CCN(C(=O)COc2ccc(S(=O)(=O)NC3CCCCC3)cc2C)CC1	123

Screening results as filed in PubChem.
